# Assays:
# [1] = tested on: Staphylococcus epidermidis; experiment: Antimicrobial activity against Staphylococcus epidermidis 16/2 after 18 hrs by agar dilution method; type: functional; conditions: 16/2, 18 h
# In short: (§1)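 Agar dilution on Mueller-Hinton medium, inoculum 10⁴ CFU/spot; MIC is the minimum inhibitory concentration against the named strain.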
# [2] = tested on: Staphylococcus aureus; experiment: (§2) Antimicrobial activity against Staphylococcus aureus Smith after 18 hrs by agar dilution method; type: functional; in short: as §1
# [3] = tested on: Stenotrophomonas maltophilia; experiment: Antimicrobial activity against Xanthomonas maltophilia IAC 739 after 18 hrs by agar dilution method; type: functional; conditions: IAC 739, 18 h; in short: as §1
# [4] = tested on: Enterococcus faecalis; experiment: Antimicrobial activity against Enterococcus faecalis 6 after 18 hrs by agar dilution method; conditions: Enterococcus faecalis, 6, 18 h
# [5] = tested on: Streptococcus pyogenes; experiment: Antimicrobial activity against Streptococcus pyogenes b15 after 18 hrs by agar dilution method; type: functional; conditions: b15, 18 h; in short: as §1
# [6] = tested on: Escherichia coli; experiment: Inhibition of Escherichia coli DNA gyrase A2B2 complex after 30 mins by supercoiling assay
# [7] = Octanol-water partition coefficient, log D of the compound at pH 7.4 by shake-flask method; type: physicochemical
# In short: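 Octanol/water partition measured by shake-flask at pH 7.4.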
# [8] = tested on: Staphylococcus aureus; experiment: as §2; type: functional; in short: as §1; remark: listed apart in the source
# [9] = tested on: Staphylococcus aureus; experiment: Antimicrobial activity against Staphylococcus aureus Smith infected in iv dosed septicaemia Swiss albino mouse model after 4 days; type: functional; conditions: 96 h
# In short: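 Septicaemia model in mice infected with S. aureus Smith, compound given iv. In experiments with 0-1 survivors among 5-10 control mice, ED₅₀ (mg/kg) taken as lowest dose giving 3-5 survivors out of 5 infected mice.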
# [10] = tested on: Escherichia coli; experiment: Antimicrobial activity against Escherichia coli 25922 after 18 hrs by agar dilution method; type: functional; conditions: Escherichia coli, 25922, 18 h; in short: as §1
# [11] = tested on: Staphylococcus aureus; experiment: Antimicrobial activity against Staphylococcus aureus ATCC 25923 after 18 hrs by agar dilution method; type: functional; conditions: ATCC 25923, 18 h; in short: as §1
# [12] = tested on: Staphylococcus aureus; experiment: Plasma shift, ratio of MIC for Staphylococcus aureus Smith in presence of mouse plasma to MIC for Staphylococcus aureus Smith in absence of mouse plasma; type: functional
# In short: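 Agar dilution MICs against S. aureus Smith were run on BHI agar mixed 1:1 with mouse plasma and on plain BHI agar. The plasma shift is the MIC with plasma divided by the MIC on BHI agar alone.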
# [13] = tested on: Haemophilus influenzae; experiment: Antimicrobial activity against multidrug-resistant Haemophilus influenzae after 18 hrs by agar dilution method; type: functional
# In short: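 Agar dilution on Haemophilus test medium, inoculum 10⁵ CFU/spot, against 21 multiresistant H. influenzae strains. MIC_50/90 in μg/mL taken as the minimum concentration inhibiting at least 50% or 90% of the strains.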
# [14] = tested on: Streptococcus pneumoniae; experiment: Antimicrobial activity against multidrug-resistant Streptococcus pneumoniae after 18 hrs by agar dilution method; type: functional
# In short: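 Agar dilution on IsoSensitest agar supplemented with sheep blood (5% v/v), inoculum 10⁴ CFU/spot, against 21 multiresistant S. pneumoniae strains. MIC_50/90 in μg/mL taken as the minimum concentration inhibiting at least 50% or 90% of the strains.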
# [15] = tested on: Enterococcus faecium; experiment: Antimicrobial activity against multidrug-resistant Enterococcus faecium after 18 hrs by agar dilution method; type: functional
# In short: (§3)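 Agar dilution on Mueller-Hinton agar, inoculum 10⁴ CFU/spot, against panels of multiresistant clinical strains (S. aureus 11, E. faecalis 16, E. faecium 23). MIC_50/90 in μg/mL taken as the minimum concentration inhibiting at least 50% or 90% of the strains tested.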
# [16] = tested on: Enterococcus faecalis; experiment: Antimicrobial activity against multidrug-resistant Enterococcus faecalis after 18 hrs by agar dilution method; type: functional; in short: as §3
# [17] = tested on: Moraxella catarrhalis; experiment: Antimicrobial activity against multidrug-resistant Moraxella catarrhalis after 18 hrs by agar dilution method; type: functional
# In short: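 Agar dilution on Mueller-Hinton agar supplemented with sheep blood (5% v/v), inoculum 10⁵ CFU/spot, against 20 multiresistant M. catarrhalis strains. MIC_50/90 in μg/mL taken as the minimum concentration inhibiting at least 50% or 90% of the strains.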
# [18] = tested on: Staphylococcus aureus; experiment: Antimicrobial activity against multidrug-resistant Staphylococcus aureus after 18 hrs by agar dilution method; type: functional; in short: as §3
SMILES,MIC [1] [µg/mL],MIC [2] [µg/mL],MIC [3] [µg/mL],MIC [4] [µg/mL],MIC [5] [µg/mL],MNEC [6] [µg/mL],logD [7],MIC [8] [µg/mL],ED50 [9] [mg/kg],MIC [10] [µg/mL],MIC [11] [µg/mL],other results
COc1cc(O)c2c(c1Cl)C(=O)OCCCCC(=S)N[C@H](c1nc(CN)no1)CSC2.Cl,< 0.12,0.12,4,< 0.12,0.25,0.002,1.89,0.12,6,64,0.5,–
COc1cc(O)c2c(c1C)C(=O)OCCCCC(=O)N[C@H](c1nc(C)no1)CSC2,0.12,0.25,4,0.5,1,0.01,1.99,0.25,> 25,> 64,0.5,Ratio [12]: 2
COc1cc(O)c2c(c1C)C(=O)O[C@H](CO)CCC/C(S)=N/[C@H](c1nc(C)no1)CSC2,–,0.5,–,–,–,0.005,–,–,12.5,–,–,MIC50 [13]: 8 µg/mL; MIC90 [13]: 8 µg/mL; MIC50 [14]: 2 µg/mL; MIC90 [14]: 4 µg/mL; MIC50 [15]: 1 µg/mL; MIC90 [15]: 2 µg/mL; MIC50 [16]: 1 µg/mL; MIC90 [16]: 1 µg/mL; MIC50 [17]: 2 µg/mL; MIC90 [17]: 2 µg/mL; MIC50 [18]: 1 µg/mL; MIC90 [18]: 1 µg/mL
CC1(C)S[C@@H]2[C@H](NC(=O)Cc3ccccc3)C(=O)N2[C@H]1C(=O)O [PENICILLIN G],–,–,–,–,–,–,–,–,–,–,–,MIC50 [13]: 32 µg/mL; MIC90 [13]: > 32 µg/mL; MIC50 [14]: 2 µg/mL; MIC90 [14]: 8 µg/mL; MIC50 [17]: 8 µg/mL; MIC90 [17]: 32 µg/mL
COc1cc(O)c2c(c1Br)C(=O)OCC(=O)NCC(=S)N[C@H](c1nc(CNC(C)C)no1)CSC2.Cl,< 0.12,0.5,16,0.25,0.25,0.02,–,0.5,12,> 64,1,–
COc1cc(O)c2c(c1C)C(=O)OCC(=O)NCC(=O)N[C@H](c1nc(C)no1)CSC2,1,8,> 64,8,2,0.01,1.05,8,> 25,> 64,32,–
CC(=O)NC[C@H]1CN(c2ccc(N3CCOCC3)c(F)c2)C(=O)O1 [LINEZOLID],–,–,–,–,–,–,–,–,–,–,–,MIC50 [13]: 8 µg/mL; MIC90 [13]: 16 µg/mL; MIC50 [14]: 1 µg/mL; MIC90 [14]: 2 µg/mL; MIC50 [15]: 1 µg/mL; MIC90 [15]: 2 µg/mL; MIC50 [16]: 2 µg/mL; MIC90 [16]: 2 µg/mL; MIC50 [17]: 8 µg/mL; MIC90 [17]: 16 µg/mL; MIC50 [18]: 1 µg/mL; MIC90 [18]: 2 µg/mL
CO[C@@H]1[C@@H](OC(N)=O)[C@@H](O)[C@H](Oc2ccc3c(O)c(NC(=O)c4ccc(O)c(CC=C(C)C)c4)c(=O)oc3c2C)OC1(C)C [NOVOBIOCIN],0.25,–,> 64,4,1,–,–,0.12,3,> 64,0.25,–
COc1cc(O)c2c(c1Br)C(=O)OCCCCC(=S)N[C@H](c1nc(C)no1)CSC2,< 0.12,0.12,1,0.12,0.12,0.005,3.23,< 0.12,> 25,> 64,< 0.12,Ratio [12]: 8
COc1cc(O)c2c(c1Br)C(=O)OCC(=O)NCC(=S)N[C@H](c1nc(C)no1)CSC2,< 0.12,0.12,0.25,< 0.12,0.12,0.05,2.61,< 0.12,12.5,> 64,0.25,–
CN[C@H](CC(C)C)C(=O)N[C@H]1C(=O)N[C@@H](CC(N)=O)C(=O)N[C@H]2C(=O)N[C@H]3C(=O)N[C@H](C(=O)N[C@H](C(=O)O)c4cc(O)cc(O)c4-c4cc3ccc4O)[C@H](O)c3ccc(c(Cl)c3)Oc3cc2cc(c3O[C@@H]2O[C@H](CO)[C@@H](O)[C@H](O)[C@H]2O[C@H]2C[C@](C)(N)[C@H](O)[C@H](C)O2)Oc2ccc(cc2Cl)[C@H]1O [VANCOMYCIN],–,–,> 64,–,1,–,–,–,1.5,> 64,–,MIC50 [15]: 256 µg/mL; MIC90 [15]: > 256 µg/mL; MIC50 [16]: 2 µg/mL; MIC90 [16]: 256 µg/mL; MIC50 [18]: 2 µg/mL; MIC90 [18]: 4 µg/mL
C[C@@H](O)[C@H]1C(=O)N2C(C(=O)O)=C(SCCNC=N)C[C@H]12 [IMIPENEM ANHYDROUS],–,–,–,–,–,–,–,–,–,–,–,MIC50 [15]: 64 µg/mL; MIC90 [15]: > 64 µg/mL; MIC50 [16]: 2 µg/mL; MIC90 [16]: 2 µg/mL; MIC50 [18]: 32 µg/mL; MIC90 [18]: 64 µg/mL
COc1cc(O)c2c(c1C)C(=O)OCC(=O)NCC(=S)N[C@H](c1nc(C)no1)CSC2,< 0.12,0.5,4,0.5,–,0.001,2.32,0.5,25,> 64,1,–
COc1cc(O)c2c(c1C)C(=O)OCCCCC(=S)N[C@H](c1nc(CN)no1)CSC2.Cl,< 0.12,0.25,4,0.5,0.5,0.002,1.85,0.25,8.5,64,0.5,Ratio [12]: 4
COc1cc(O)c2c(c1Br)C(=O)OCCCCC(=O)N[C@H](c1nc(C)no1)CSC2,< 0.12,0.12,2,0.12,< 0.12,0.005,2.18,< 0.12,25,64,< 0.12,Ratio [12]: 4
